What was measured:
HCT-116 [1] = test: Induction of cell cycle arrest in human HCT-116 cells assessed as G1 phase at 0.375 uM incubated for 36 hrs by PI staining based flow cytometry analysis (reference value: 57.4 +/- 1.3 %); assay type: functional
HCT-116 [2] = test: Induction of cell cycle arrest in human HCT-116 cells assessed as S phase at 0.375 uM incubated for 36 hrs by PI staining based flow cytometry analysis (reference value: 7.9 +/- 3.7 %); assay type: functional
HCT-116 [3] = test: Induction of cell cycle arrest in human HCT-116 cells assessed as S phase at 0.375 uM incubated for 12 hrs by PI staining based flow cytometry analysis (reference value: 15.5 +/- 0.2 %); assay type: functional
HCT-116 [4] = test: Induction of cell cycle arrest in human HCT-116 cells assessed as G1 phase at 0.375 uM incubated for 12 hrs by PI staining based flow cytometry analysis (reference value: 53.6 +/- 4.5 %); assay type: functional
NCI-H460 [5] = test: Induction of cell cycle arrest in human NCI-H460 cells assessed as G0 phase at 1.5 uM measured at 0 hrs by PI staining based flow cytometry analysis (reference value: 1.3 +/- 0.9 %); assay type: functional
[6] = Toxicity in nude mouse xenografted with human HCT-116 cells assessed as reduction in body weight at 30 mg/kg, iv administered for 5 days and repeated cycle for 2 days interval and measured on day 24; assay type: organism-based; details: in vivo, 576 h, time 24 day
Method in brief: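 Nude mice carried human HCT116 colorectal xenografts. Dosing was i.v. at 30 mg/kg once daily for five days (QD×5), and this cycle was given twice with a 2-day gap. Body weight was tracked against vehicle-treated mice, with tumour assessment at day 24.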

HCT-116 [7] = test: Induction of cell cycle arrest in human HCT-116 cells assessed as G2/M phase at 0.75 uM incubated for 36 hrs by PI staining based flow cytometry analysis (reference value: 23.6 +/- 1 %); assay type: functional
HCT-116 [8] = test: Induction of cell cycle arrest in human HCT-116 cells assessed as G2/M phase at 0.375 uM measured at 0 hrs by PI staining based flow cytometry analysis (reference value: 28.9 +/- 1.4 %); assay type: functional
HCT-116 [9] = test: Induction of cell cycle arrest in human HCT-116 cells assessed as G1 phase at 1.5 uM incubated for 12 hrs by PI staining based flow cytometry analysis (reference value: 53.6 +/- 4.5 %); assay type: functional
NCI-H460 [10] = test: Induction of cell cycle arrest in human NCI-H460 cells assessed as S phase at 3 uM incubated for 12 hrs by PI staining based flow cytometry analysis (reference value: 11.2 +/- 4.3 %); assay type: functional
NCI-H460 [11] = test: Induction of cell cycle arrest in human NCI-H460 cells assessed as G0 phase at 3 uM incubated for 12 hrs by PI staining based flow cytometry analysis (reference value: 2.9 +/- 2.4 %); assay type: functional
HCT-116 [12] = test: Induction of cell cycle arrest in human HCT-116 cells assessed as G0 phase at 1.5 uM incubated for 24 hrs by PI staining based flow cytometry analysis (reference value: 12.5 +/- 5.4 %); assay type: functional
NCI-H460 [13] = test: Induction of apoptosis in human NCI-H460 cells assessed as necrotic cells at 6 uM incubated for 48 hrs by annexin V-FITC and PI staining based flow cytometry analysis (reference value: 0.7 %); assay type: functional
NCI-H460 [14] = test: Induction of cell cycle arrest in human NCI-H460 cells assessed as G1 phase at 3 uM measured at 0 hrs by PI staining based flow cytometry analysis (reference value: 53.4 +/- 4.8 %); assay type: functional
HCT-116 [15] = test: Induction of cell cycle arrest in human HCT-116 cells assessed as G1 phase at 1.5 uM incubated for 36 hrs by PI staining based flow cytometry analysis (reference value: 57.4 +/- 1.3 %); assay type: functional
NCI-H460 [16] = test: Induction of apoptosis in human NCI-H460 cells assessed as viable cells at 3 uM incubated for 48 hrs by annexin V-FITC and PI staining based flow cytometry analysis (reference value: 90.1 %); assay type: functional; details: read-out: Activity
NCI-H460 [17] = test: Induction of apoptosis in human NCI-H460 cells assessed as early apoptotic cells at 1.5 uM incubated for 48 hrs by annexin V-FITC and PI staining based flow cytometry analysis (reference value: 2 %); assay type: functional
NCI-H460 [18] = test: Induction of apoptosis in human NCI-H460 cells assessed as late apoptotic cells at 3 uM incubated for 48 hrs by annexin V-FITC and PI staining based flow cytometry analysis (reference value: 7.3 %); assay type: functional
HCT-116 [19] = test: Induction of cell cycle arrest in human HCT-116 cells assessed as G0 phase at 0.375 uM incubated for 36 hrs by PI staining based flow cytometry analysis (reference value: 2.5 +/- 0.8 %); assay type: functional
HCT-116 [20] = test: Induction of cell cycle arrest in human HCT-116 cells assessed as G1 phase at 0.75 uM incubated for 24 hrs by PI staining based flow cytometry analysis (reference value: 55 +/- 9.8 %); assay type: functional
NCI-H460 [21] = test: Induction of cell cycle arrest in human NCI-H460 cells assessed as G2/M phase at 1.5 uM incubated for 36 hrs by PI staining based flow cytometry analysis (reference value: 25 +/- 1.2 %); assay type: functional
HCT-116 [22] = test: Cytotoxicity against human HCT-116 cells assessed as reduction in cell viability incubated for 72 hrs by XTT assay; assay type: functional, cell-based; details: HCT-116, 72 h
HCT-116 [23] = test: Induction of cell cycle arrest in human HCT-116 cells assessed as G2/M phase at 0.75 uM measured at 0 hrs by PI staining based flow cytometry analysis (reference value: 28.9 +/- 1.4 %); assay type: functional
NCI-H460 [24] = test: Induction of cell cycle arrest in human NCI-H460 cells assessed as G2/M phase at 1.5 uM incubated for 24 hrs by PI staining based flow cytometry analysis (reference value: 21 +/- 6.7 %); assay type: functional
NCI-H460 [25] = test: Induction of cell cycle arrest in human NCI-H460 cells assessed as G1 phase at 0.75 uM incubated for 12 hrs by PI staining based flow cytometry analysis (reference value: 66 +/- 10 %); assay type: functional
HCT-116 [26] = test: Induction of cell cycle arrest in human HCT-116 cells assessed as G2/M phase at 0.375 uM incubated for 24 hrs by PI staining based flow cytometry analysis (reference value: 9.3 +/- 0.8 %); assay type: functional
HCT-116 [27] = test: Induction of cell cycle arrest in human HCT-116 cells assessed as G2/M phase at 0.75 uM incubated for 12 hrs by PI staining based flow cytometry analysis (reference value: 21.7 +/- 1.9 %); assay type: functional
HCT-116 [28] = test: Induction of cell cycle arrest in human HCT-116 cells assessed as S phase at 1.5 uM incubated for 12 hrs by PI staining based flow cytometry analysis (reference value: 15.5 +/- 0.2 %); assay type: functional
NCI-H460 [29] = test: Induction of cell cycle arrest in human NCI-H460 cells assessed as S phase at 0.75 uM measured at 0 hrs by PI staining based flow cytometry analysis (reference value: 12.2 +/- 2.8 %); assay type: functional
HCT-116 [30] = test: Induction of cell cycle arrest in human HCT-116 cells assessed as G2/M phase at 0.375 uM incubated for 12 hrs by PI staining based flow cytometry analysis (reference value: 21.7 +/- 1.9 %); assay type: functional

Q: For OCc1cn2c3ccccc3c3ccccc3c2c1CO, which Activity (HCT-116 [1]) is on record?
A: 59.3%

Q: And the Activity (HCT-116 [2])?
A: 8.2%

Q: What about the Activity (HCT-116 [3]) of the same compound?
A: 16.9%

Q: And the Activity (HCT-116 [4])?
A: 51.6%

Q: And the Activity (NCI-H460 [5])?
A: 1.4%

Q: What about the Activity [6] of the same compound?
A: Non-Toxic

Q: And the Activity (HCT-116 [7])?
A: 17.4%

Q: And the Activity (HCT-116 [8])?
A: 28.8%

Q: What about the Activity (HCT-116 [9]) of the same compound?
A: 48.8%

Q: What about the Activity (NCI-H460 [10]) of the same compound?
A: 17.3%

Q: And the Activity (NCI-H460 [11])?
A: 2.5%

Q: And the Activity (HCT-116 [12])?
A: 6.4%

Q: And the Activity (NCI-H460 [13])?
A: 1.6%

Q: And the Activity (NCI-H460 [14])?
A: 52.1%

Q: What about the Activity (HCT-116 [15]) of the same compound?
A: 52.3%

Q: What about the viability at 3 µM (NCI-H460 [16]) of the same compound?
A: 36.2%

Q: And the Activity (NCI-H460 [17])?
A: 3.6%

Q: And the Activity (NCI-H460 [18])?
A: 51.4%

Q: What about the Activity (HCT-116 [19]) of the same compound?
A: 2.8%

Q: And the Activity (HCT-116 [20])?
A: 57.4%

Q: And the Activity (NCI-H460 [21])?
A: 17.5%

Q: And the IC50 (HCT-116 [22])?
A: 1120 nM

Q: What about the Activity (HCT-116 [23]) of the same compound?
A: 28.5%

Q: And the Activity (NCI-H460 [24])?
A: 25.4%

Q: What about the Activity (NCI-H460 [25]) of the same compound?
A: 53%

Q: And the Activity (HCT-116 [26])?
A: 17.8%

Q: What about the Activity (HCT-116 [27]) of the same compound?
A: 23.2%

Q: And the Activity (HCT-116 [28])?
A: 19.9%

Q: And the Activity (NCI-H460 [29])?
A: 12.6%

Q: And the Activity (HCT-116 [30])?
A: 23.2%

Reference: ChEMBL document CHEMBL4765365, “Design, synthesis and antitumour evaluation of pyrrolo[1,2-f]-phenanthridine and dibenzo[f,h]pyrrolo[1,2-b]isoquinoline derivatives” (Eur J Med Chem, 2020)
